Measurements taken from ChEMBL document CHEMBL1122629, “Potent and selective antagonists of the antidiuretic responses to arginine-vasopressin based on modifications of [1-(beta-mercapto-beta,beta-pentamethylenepropionic acid),2-D-isoleucine,4- valine]arginine-vasopressin at position 4” (J Med Chem, 1984).

Tests used:
[1] = test system: Rattus norvegicus; experiment: In vivo antidiuretic activity in rat measured as dose that reduced the response seen with 2x units of agonist to equal the response seen with 1x unit of agonist administered before antagonist; type: functional, Urine
Procedure, shortened: (§1)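 Antidiuretic assay in rats under ethanol anaesthesia against the USP posterior pituitary reference standard. Standard given 20 min after antagonist, or 10 min for analogues lacking agonism. Each peptide given at a high and a low dose. ED is the dose (nmol/kg) that cuts the response to 2x units of agonist to the response to 1x unit given before antagonist. […] Means ± SE, n assays.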

[2] = species on record: Rattus norvegicus; experiment: Anti-oxytocic activity in rat uterus and effective dose (ED) was reported.; type: functional
Procedure, shortened: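 Rat uterus in situ, with synthetic oxytocin as agonist. ED is the dose (nmol/kg) that lowers the response to 2x units of agonist to that of 1x unit given before antagonist.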

[3] = test system: Rattus norvegicus; experiment: In vivo anti-vasopressor activity in phenoxybenzamine-treated rats under urethane anesthesia is measured as effective dose; type: functional
Procedure, shortened: (§2)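 Intravenous vasopressor assay in phenoxybenzamine-treated rats under urethane anaesthesia, agonist USP posterior pituitary reference standard. ED is the dose (nmol/kg) that reduces the response to 2x units of agonist to that of 1x unit given before antagonist. […] Means ± SE, number of assays given.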

[4] = Ratio of anti-vasopressor ED50 to antiantidiuretic ED50; type: functional, Urine
Procedure, shortened: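 Ratio of antivasopressor ED to antiantidiuretic ED. Each ED is the dose (nmol/kg) that lowers the response to 2x units of agonist to that of 1x unit before antagonist. Measured in rats: vasopressor assay in phenoxybenzamine-treated, urethane-anaesthetised animals; antidiuretic assay under ethanol anaesthesia.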

[5] = species on record: Rattus norvegicus; experiment: Anti-oxytocic activity on isolated rat uterus in absence of Mg2+. pA2 value is negative logarithm of effective dose (ED); type: functional; settings: read-out: pA2 (converted)
Procedure, shortened: (§3)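 Isolated rat uterus, with USP posterior pituitary reference standard as agonist. Antagonism expressed as pA2.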

[6] = species on record: Rattus norvegicus; experiment: Anti-oxytocic activity on isolated rat uterus in presence of 0.5 mM of Mg2+. pA2 value is negative logarithm of effective dose (ED); type: functional; settings: read-out: pA2 (converted); procedure, shortened: as §3
[7] = species on record: Rattus norvegicus; experiment: Antidiuretic activity in rats and pA2 value is negative logarithm of effective dose (ED); type: functional, organism-based; settings: Urine, read-out: pA2 (converted); procedure, shortened: as §1
[8] = test system: Rattus norvegicus; experiment: Evaluated in vivo for logarithm effective dose (ED); type: functional, organism-based
[9] = species on record: Rattus norvegicus; experiment: Anti-oxytocic activity in rat uterus pA2 value is negative logarithm of effective dose (ED); type: functional, organism-based; settings: read-out: pA2 (converted)
[10] = test system: Rattus norvegicus; experiment: Compound was evaluated in vivo for anti-vasopressor activity in rats and pA2 value is negative logarithm of effective dose (ED); type: functional, organism-based; settings: read-out: pA2 (converted); procedure, shortened: as §2

| SMILES | ED [1] | ED [3] | Ratio [4] | Kb [5] | Kb [6] | Kb [7] | further results |
| --- | --- | --- | --- | --- | --- | --- | --- |
| CC[C@@H](C)[C@H]1NC(=O)CC2(CCCCC2)SSC[C@@H](C(=O)N2CCC[C@H]2C(=O)N[C@@H](CCCN=C(N)N)C(=O)NCC(N)=O)NC(=O)[C@H](CC(N)=O)NC(=O)[C@H]([C@@H](C)O)NC(=O)[C@H](Cc2ccccc2)NC1=O | 0.88 nmol/kg | 10.5 nmol/kg | 12 |  |  |  | ED [2]: 9.5 nmol/kg |
| CC[C@@H](C)[C@H]1NC(=O)CC2(CCCCC2)SSC[C@@H](C(=O)N2CCC[C@H]2C(=O)N[C@@H](CCCN=C(N)N)C(=O)NCC(N)=O)NC(=O)[C@H](CC(N)=O)NC(=O)[C@H](C(C)C)NC(=O)[C@H](Cc2ccccc2)NC1=O |  |  | 12 |  |  |  |  |
| CC[C@@H](C)[C@H]1NC(=O)CC2(CCCCC2)SSC[C@@H](C(=O)N2CCC[C@H]2C(=O)N[C@@H](CCCN=C(N)N)C(=O)NCC(N)=O)NC(=O)[C@H](CC(N)=O)NC(=O)[C@H](CC(N)=O)NC(=O)[C@H](Cc2ccccc2)NC1=O [listing 1 of 2 here] |  |  |  | 11.7 nM | 39.8 nM | 309 nM | in vivo pA2 effective dose (as concentration) [8]: 55 nM |
| CC[C@@H](C)[C@H]1NC(=O)CC2(CCCCC2)SSC[C@@H](C(=O)N2CCC[C@H]2C(=O)N[C@@H](CCCN=C(N)N)C(=O)NCC(N)=O)NC(=O)[C@H](CC(N)=O)NC(=O)[C@H](C)NC(=O)[C@H](Cc2ccccc2)NC1=O [listing 1 of 2 here] | 1.7 nmol/kg | 66 nmol/kg | 39 |  |  |  | ED [2]: 57 nmol/kg |
| CC[C@@H](C)[C@H]1NC(=O)CC2(CCCCC2)SSC[C@@H](C(=O)N2CCC[C@H]2C(=O)N[C@@H](CCCN=C(N)N)C(=O)NCC(N)=O)NC(=O)[C@H](CC(N)=O)NC(=O)[C@H](CO)NC(=O)[C@H](Cc2ccccc2)NC1=O | 4.6 nmol/kg | 45 nmol/kg | 10 |  |  |  |  |
| CC[C@@H](C)[C@H]1NC(=O)CC2(CCCCC2)SSC[C@@H](C(=O)N2CCC[C@H]2C(=O)N[C@@H](CCCN=C(N)N)C(=O)NCC(N)=O)NC(=O)[C@H](CC(N)=O)NC(=O)[C@H](CCCN)NC(=O)[C@H](Cc2ccccc2)NC1=O | 49 nmol/kg | 11.9 nmol/kg | 0.24 |  |  |  |  |
| CC[C@@H](C)[C@H]1NC(=O)CC2(CCCCC2)SSC[C@@H](C(=O)N2CCC[C@H]2C(=O)N[C@@H](CCCN=C(N)N)C(=O)NCC(N)=O)NC(=O)[C@H](CC(N)=O)NC(=O)[C@H](CC2CCCCC2)NC(=O)[C@H](Cc2ccccc2)NC1=O |  |  |  | 36.3 nM | 81.3 nM | 229 nM | in vivo pA2 effective dose (as concentration) [8]: 275 nM |
| CC[C@@H](C)[C@H]1NC(=O)CC2(CCCCC2)SSC[C@@H](C(=O)N2CCC[C@H]2C(=O)N[C@@H](CCCN=C(N)N)C(=O)NCC(N)=O)NC(=O)[C@H](CC(N)=O)NC(=O)[C@H](C)NC(=O)[C@H](Cc2ccccc2)NC1=O [listing 2 of 2 here] |  |  |  | 31.6 nM | 33.9 nM | 17.4 nM | Kb [9]: 724 nM; Kb [10]: 933 nM |
| CC[C@@H](C)[C@H]1NC(=O)CC2(CCCCC2)SSC[C@@H](C(=O)N2CCC[C@H]2C(=O)N[C@@H](CCCN=C(N)N)C(=O)NCC(N)=O)NC(=O)[C@H](CC(N)=O)NC(=O)[C@H](CCCCN)NC(=O)[C@H](Cc2ccccc2)NC1=O | 11.9 nmol/kg |  |  |  |  |  |  |
| CC[C@@H](C)[C@H]1NC(=O)CC2(CCCCC2)SSC[C@@H](C(=O)N2CCC[C@H]2C(=O)N[C@@H](CCCN=C(N)N)C(=O)NCC(N)=O)NC(=O)[C@H](CC(N)=O)NC(=O)[C@H](CC(N)=O)NC(=O)[C@H](Cc2ccccc2)NC1=O [listing 2 of 2 here] | 25 nmol/kg | 3.9 nmol/kg | 0.16 |  |  |  |  |
| CC[C@@H](C)[C@H]1NC(=O)CC2(CCCCC2)SSC[C@@H](C(=O)N2CCC[C@H]2C(=O)N[C@@H](CCCN=C(N)N)C(=O)NCC(N)=O)NC(=O)[C@H](CC(N)=O)NC(=O)[C@H](CC(C)C)NC(=O)[C@H](Cc2ccccc2)NC1=O | 11 nmol/kg | 12.4 nmol/kg | 1.1 |  |  |  |  |
| CC[C@@H]1NC(=O)[C@H](Cc2ccccc2)NC(=O)[C@@H]([C@H](C)CC)NC(=O)CC2(CCCCC2)SSC[C@@H](C(=O)N2CCC[C@H]2C(=O)N[C@@H](CCCN=C(N)N)C(=O)NCC(N)=O)NC(=O)[C@H](CC(N)=O)NC1=O | 0.41 nmol/kg | 12 nmol/kg | 29 |  |  |  | ED [2]: 19 nmol/kg |
| NC(=O)CNC(=O)[C@H](CCCN=C(N)N)NC(=O)[C@@H]1CCCN1C(=O)[C@@H]1CSSC2(CCCCC2)CC(=O)N[C@H](Cc2ccccc2)C(=O)N[C@@H](Cc2ccccc2)C(=O)N[C@@H](CO)C(=O)N[C@@H](CC(N)=O)C(=O)N1 |  |  |  | 22.9 nM | 14.8 nM | 46.8 nM | Kb [9]: 200 nM; in vivo pA2 effective dose (as concentration) [8]: 23.4 nM |
